Variants at the floor of the assay were thinned out.
B1: tRNA (parent)
chain: CUCUCGGUAGCCAAGUUGGUUUAAGGCGCAAGACUUUAAUUUAUCACUACGAAAUCUUGAGAUCGGGCGUUCGACUCGCCCCCGGGAGAUUUUUUCCUCGAGCAA

Variants of: B1
Assay: nonsense suppression (GFP-seq) (ratio to wild type); higher = more function; SUP4oc tRNA, yeast GFP reporter sort-seq
In short: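 Raffinose/galactose medium with 80 mg/L adenine was used to grow yeast carrying genome-integrated tRNA variants (~3% random-mutation library), RFP, and a galactose-driven GFP ochre reporter. Cells went into GFP/RFP bins, which were Illumina-sequenced, and variants with ≥100 reads and ≥30 cells were scored. Nonsense suppression (GFPSEQ) is the per-bin median GFP/RFP weighted by estimated cell share and expressed relative to the unmutated parent tRNA.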

Nonsense suppression, 0.0525:
C1U G78A

Nonsense suppression, 0.0437:
U2A C29U

Nonsense suppression, 0.0805:
C3U A31G

Nonsense suppression, 0.0314:
C1A C80U

Nonsense suppression, 0.0323:
U2A U4A

Nonsense suppression, 0.0277:
C3G U4G

Nonsense suppression, 0.0677:
U2G A9U
C3G A54C

Nonsense suppression, ≤ 0.026:
C1U G7C G69C G85C
U2C A14U U57C
U2A C34U
C1A U71C C77G
C3U A31U
C3G A9G G59U
U2G A33C A60U G73C
U2G A23G G66A
C1G G6U G66U G73U
C1A U4G C11U
U2C U20C A24U
C1U C56A U76C
U2C A24G A31C A60C C82A G85C
C1A C56G A62U C80G C82A
C3A U20C U55C
C1G C27A U55G
C1U A9U A13C C64U
U2A U4A G7A
C1A G19C A31G A60U U71A C72G G84U
U2G G10C G15U C29U A31U
C3G C29G A54U
C1A U2A U35C U70A
C3A G67U
C3A G6A U71G
U2A C3G C27G C29G A33U
U2G G28U U35C
U2A C27U A31G U57C
U2C C3U C12U G15A
U2G A14C G84C
U2G A74C
U2A G86A
C1G A54G U63G U70G
U2G U55G
C1A A13U
C1U G85C A89C
U2G G6C A89C
C1G U8C U55G G69C
U2C C56G
U2C C56A
U2C C56U
U2G C83G
C1G C5G A31C G73A
C1U U71G
C3G A24C A31C
U2C C27A C82U
C1U U17G
C1A C11U C12U A14U A62U
C1U G19U G28C U57C G84A
U2G G32C
C1G C29A C34U
C3G A30G C34G U55G G69C C79A
C3G U20G G69A U70C
U2A A31C A62C G78U A87U
C1U A23G C29U C64G
C1A C5G
C1U U55G U58G
C3A A89G
U2C G86A
C1A C3G U58A C68G
C1U G67C
C1U C12A
C1U C12U
C3G G59A G78U A87U
C3G G65C C79U
C3G G7C U55A
C3G G28A U55C G86U G88U
U2C G18C G25U A54C U57C G61U U70G
U2C A30U A31G A62G G67A G86C
C1U G18A
C1G G7A G66C A74C
C1U C5U U22C U63C
C1A C3A U8A G88A
C1G A14U C77U
C1A U2G G19A G32C A89G
C3G U8G U21C C34U
U2G G10A C11G U20G A33G
C3G A14U G18U
U2C G6U C29U
U2C U63G G73A
C1A C5U U17A U55A
U2G U8A C12A A30G G59U G88C
U2G G85A
C1A G10U G61A A62C G73C
C1A G86C
C3A G28U G65C
U2G C3U C27G G66A U70C
C1G C3G G25A C27U
U2C C5A
U2C C5G
U2C U21C U57G
C1U C3A U8A U17C
C1U A14G A31G U58G
U2C C79G
C3A U4A A62G
U2C A23G A62C G67A
C1U G18A U21G C27U
C3A U35G
C3A U35A
C3A U35C
C3A G66C
U2C A31G C72U
C3G C11A C81G
U2G C77U
U2G C77G
C1A C5G A13G G18C A54U G65C
U2A A24G G25A
C3G A23G C27U C81A C83A G86A
U2C U55C U58G
C1U C3U C12U
C1G G10C C29U C34G A89G
C1A G26C
U2A A31U A33G U58A
C1A G19U U55A
U2G A23U
C1U G26A U57C
C1A A54G U58C U71C
U2A C12A
U2A U4G G18A
C3U A23U A30C
C3G A74G
C3G C27U U57C G59A G61A
C3A U58G U76A

Nonsense suppression, 0.203:
U2C U21C
U2A U4G

Nonsense suppression, 0.205:
U2C U4C A13G

Nonsense suppression, 0.0398:
C1G U55C

Nonsense suppression, 0.0354:
U2A C80U

Nonsense suppression, 0.0435:
U2C U17A

Nonsense suppression, 0.168:
U2C U16G

Nonsense suppression, 0.184:
C3U A13C

Nonsense suppression, 1.13:
U2C C68U A87G

Nonsense suppression, 0.0776:
C3A G78A

Nonsense suppression, 0.327:
C1U C12G

Nonsense suppression, 0.191:
C3A U4C

Nonsense suppression, 0.0788:
C3G U20C

Nonsense suppression, 0.027:
C3U A33U

Nonsense suppression, 0.194:
U2C A60U
C3U A13U

Nonsense suppression, 0.0631:
C1G G73A

Nonsense suppression, 0.0774:
U2G G78U

Nonsense suppression, 0.0279:
U2C G61C

Nonsense suppression, 0.206:
U2C C75U

Nonsense suppression, 0.0575:
C3U A24C

Nonsense suppression, 0.03:
C1A G85U

Nonsense suppression, 0.0357:
U2A C27U

Nonsense suppression, 0.031:
U2A A30U

Nonsense suppression, 0.0508:
U2A G73A

Nonsense suppression, 0.399:
C3G U4C

Nonsense suppression, 0.783:
C3G G7A C56G C79G

Nonsense suppression, 0.0411:
U2G G85U

Nonsense suppression, 0.0359:
U2C A60C

Nonsense suppression, 0.722:
C1U U20A G73C

Nonsense suppression, 0.122:
U2C G61U

Nonsense suppression, 0.25:
U2A C34G G85C A89C

Nonsense suppression, 0.0369:
C3G G85U

Nonsense suppression, 0.739:
C3U

Nonsense suppression, 0.344:
C3G G15C U58G G88C

Nonsense suppression, 0.053:
U2G U55C

Nonsense suppression, 0.0971:
U2A U4C U16C

From the RNAGym collection of RNA variant scans (doi:10.1101/gad.245936.114)
